Results taken from ChEMBL document CHEMBL1147173, “Design, synthesis, inhibitory activity, and SAR studies of pyrrolidine derivatives as neuraminidase inhibitors” (Bioorg Med Chem, 2007).
Where a SMILES comes first, the peptide text is derived from it. [ ]: non-standard residue; d: D form. The star is where a group is joined. Hyp = O=C(O)[C@@H]1C[C@@H](O)CN1; Boc = CC(C)(C)OC(=O)*; NHOH = ON*

Biological target: Neuraminidase (Influenza A virus, UniProt B4URF0)
Assay: Inhibition of Influenza A virus type A H3N2 neuraminidase
Outline: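 NA was taken from influenza A virus strains Yuefang 72-243 A and Jifang 90-15 A and prepared by the Laver method. The enzyme in 33 mmol/L MES (pH 3.5) was mixed with 4 mmol/L CaCl₂ and 20 µmol/L MUNANA (added solutions) and incubated for 10 min at 37 °C. The reaction was stopped with 14 mmol/L NaOH in 83% ethanol. Fluorescence was read at 360/450 nm with substrate blanks subtracted. IC50 came from percent inhibition versus concentration, with each point run in duplicate.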

Sequence of Neuraminidase (B4URF0 whole entry): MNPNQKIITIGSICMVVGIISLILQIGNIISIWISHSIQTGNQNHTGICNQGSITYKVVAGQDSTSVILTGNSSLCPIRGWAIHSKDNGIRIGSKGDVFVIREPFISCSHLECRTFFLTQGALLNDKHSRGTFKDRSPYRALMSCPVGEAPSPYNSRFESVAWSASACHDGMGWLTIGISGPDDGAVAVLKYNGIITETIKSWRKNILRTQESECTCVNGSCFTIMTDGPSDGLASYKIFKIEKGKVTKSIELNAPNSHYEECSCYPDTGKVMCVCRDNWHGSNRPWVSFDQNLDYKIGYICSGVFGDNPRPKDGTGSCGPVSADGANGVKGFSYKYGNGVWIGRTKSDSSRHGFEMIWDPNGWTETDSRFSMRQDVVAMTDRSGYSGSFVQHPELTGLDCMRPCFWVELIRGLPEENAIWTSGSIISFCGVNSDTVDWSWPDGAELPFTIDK

Structure (SMILES) | IC50 (read-out: IC50) [µM] | IC50 (read-out: Log IC50 (converted)) [µM]
C[C@H](NC(=O)OC(C)(C)C)C(=O)N1C[C@@H](N)C[C@H]1C(=O)O | 15.8 | 53.7
C[C@H](NC(=O)OC(C)(C)C)C(=O)N1C[C@@H](N)C[C@H]1C(=O)NO | 12.6 | 40.7
CC[C@H](C)[C@H](NC(=O)OC(C)(C)C)C(=O)N1C[C@@H](N)C[C@H]1C(=O)O | 2.71 | 7.94
CSCC[C@H](NC(=O)OC(C)(C)C)C(=O)N1C[C@@H](N)C[C@H]1C(=O)O | 1.56 | 4.37
CC(C)C[C@H](NC(=O)OC(C)(C)C)C(=O)N1C[C@@H](N)C[C@H]1C(=O)NO | 6.13 | 17.4
O=C(NO)[C@@H]1C[C@@H](O)CN1C(=O)Cc1ccccc1Nc1c(Cl)cccc1Cl | 8.54 | 20
CC(C)[C@H](NC(=O)OC(C)(C)C)C(=O)N1C[C@@H](N)C[C@H]1C(=O)O | 4.29 | 13.2
COC(=O)[C@@H]1C[C@@H](N)CN1C(=O)[C@@H](N)CC(C)C | 48 | 191
CC(C)(C)OC(=O)N[C@@H](Cc1ccccc1)C(=O)N1C[C@@H](N)C[C@H]1C(=O)O | 2.4 | 6.46
CC[C@H](C)[C@H](NC(=O)OC(C)(C)C)C(=O)N1C[C@@H](N)C[C@H]1C(=O)NO | 2.1 | 5.89
O=C(O)[C@@H]1C[C@@H](O)CN1C(=O)Cc1ccccc1Nc1c(Cl)cccc1Cl | 19.8 | 49
CC(C)(C)OC(=O)N[C@@H](Cc1ccccc1)C(=O)N1C[C@@H](N)C[C@H]1C(=O)NO | 4.17 | 10.7
N[C@H]1C[C@@H](C(=O)O)N(C(=O)Cc2ccccc2Nc2c(Cl)cccc2Cl)C1 | 16.2 | 39.8
CC(=O)N1C[C@H](O)C[C@@H]1C(=O)O | 48.7 | 282
COC(=O)[C@@H]1C[C@H](N)CN1C(=O)[C@H](C)NC(=O)OC(C)(C)C | 83.7 | 269
N[C@H]1C[C@@H](C(=O)NO)N(C(=O)Cc2ccccc2Nc2c(Cl)cccc2Cl)C1 | 3.57 | 8.51
COC(=O)[C@@H]1C[C@@H](O)CN1C(=O)[C@H](C)NC(=O)OC(C)(C)C (Boc-Ala-[Hyp]-OMe) | 90.8 | 288
CC[C@H](C)[C@H](NC(=O)OC(C)(C)C)C(=O)N1C[C@H](O)C[C@H]1C(=O)NO (Boc-Ile-[Hyp]-{NHOH}) | 2.15 | 6.03
CC(C)C[C@H](NC(=O)OC(C)(C)C)C(=O)N1C[C@H](O)C[C@H]1C(=O)O (Boc-Leu-[Hyp]-OH) | 11.5 | 33.9
CC(C)C[C@H](NC(=O)OC(C)(C)C)C(=O)N1C[C@H](O)C[C@H]1C(=O)NO (Boc-Leu-[Hyp]-{NHOH}) | 3.87 | 11
CC(C)(C)OC(=O)N[C@@H](Cc1ccccc1)C(=O)N1C[C@H](O)C[C@H]1C(=O)O (Boc-Phe-[Hyp]-OH) | 2.85 | 7.59
CC(C)(C)OC(=O)N[C@@H](Cc1ccccc1)C(=O)N1C[C@H](O)C[C@H]1C(=O)NO (Boc-Phe-[Hyp]-{NHOH}) | 4.27 | 11
CC(C)[C@H](NC(=O)OC(C)(C)C)C(=O)N1C[C@H](O)C[C@H]1C(=O)O (Boc-Val-[Hyp]-OH) | 4.63 | 14.1
CC(C)[C@H](NC(=O)OC(C)(C)C)C(=O)N1C[C@H](O)C[C@H]1C(=O)NO (Boc-Val-[Hyp]-{NHOH}) | 6.09 | 17.8
